Experimental data of several laboratories.
Target: Homeodomain-interacting protein kinase 4 (HIPK4, Homo sapiens, UniProt Q8NE63)
Residues used in one study (Q8NE63 1-616): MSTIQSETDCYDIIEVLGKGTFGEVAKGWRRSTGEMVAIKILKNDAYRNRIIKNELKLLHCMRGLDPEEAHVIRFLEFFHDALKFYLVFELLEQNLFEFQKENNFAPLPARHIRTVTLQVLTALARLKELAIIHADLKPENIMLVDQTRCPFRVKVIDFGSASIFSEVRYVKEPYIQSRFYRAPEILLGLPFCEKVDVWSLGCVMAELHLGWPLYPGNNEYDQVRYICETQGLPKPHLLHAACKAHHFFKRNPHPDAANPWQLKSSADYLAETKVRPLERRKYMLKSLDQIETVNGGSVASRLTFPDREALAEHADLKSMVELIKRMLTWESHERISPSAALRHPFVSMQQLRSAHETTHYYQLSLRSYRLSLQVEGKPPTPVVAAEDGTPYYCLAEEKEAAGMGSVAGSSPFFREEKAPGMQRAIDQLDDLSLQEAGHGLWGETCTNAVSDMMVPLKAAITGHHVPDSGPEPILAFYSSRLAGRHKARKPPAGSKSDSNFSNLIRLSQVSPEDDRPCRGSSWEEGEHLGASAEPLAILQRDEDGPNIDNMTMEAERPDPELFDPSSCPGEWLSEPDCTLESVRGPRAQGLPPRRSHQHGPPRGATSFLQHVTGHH

| Structure (SMILES) | test | setting | remaining binding [%] |
| --- | --- | --- | --- |
| N[C@H]1CCN(c2nccc(-c3cnn4ncccc34)n2)C1 | binding | 1 µM | 33 |
| C[C@H](c1ccnc(Nc2nc3ccc(-c4cc(N(C)C)ncn4)cc3[nH]2)c1)N1CCN(C(=O)CC(F)(F)F)CC1 | cell-free assay, competition with immobilised ligand | 0.1 µM | 100 |
| COc1ccnn2ncc(-c3ccnc(N(C)C)n3)c12 | binding | 1 µM | 100 |
| COc1cnc(Nc2cccc(S(N)(=O)=O)c2)nc1N1CCN(c2ccccc2)C(=O)C1 | binding, competition with immobilised ligand | 1 µM | 91 |
| CN(c1ccnc(CNc2nc(Nc3ccc4c(c3)CC(=O)N4)ncc2C(F)(F)F)n1)S(C)(=O)=O | cell-free assay, competition with immobilised ligand | 1 µM | 35 |
| Cc1cnn2ncc(-c3ccnc(N(C)C)n3)c2c1 | binding | 1 µM | 77 |
| O=C(c1ccc(Nc2ncc(Cl)c(-c3cc4ccccc4s3)n2)cc1)N1CCC(N2CCCC2)CC1 | binding, competition with immobilised ligand | 1 µM | 2.5 |
| F[C@@H]1CCN(c2nccc(-c3cnn4ncccc34)n2)C1 | binding | 1 µM | 90 |
| C=CC(=O)N1CCC(C(=O)NCC(=O)N2CCN(c3nc(-c4cnc(N)nc4C(F)F)nc(N4CCOCC4)n3)CC2)CC1 | binding, competition with immobilised ligand | 1 µM | 100 |
| C[C@@H](c1ccc(-n2cnc3c(N)ncnc32)cc1)N1CCc2nn(C)c(Cc3ccccc3)c2C1=O | binding, competition with immobilised ligand | 0.1 µM | 100 |
| FC(F)(F)Oc1cccc(-c2cnc3ccc(-c4ccncc4)nn23)c1 | cell-free assay, competition with immobilised ligand | 5 µM | 5.2 |
| Cc1cnc(Nc2ccc(C(=O)N3CCC(N4CCCC4)CC3)cc2)nc1-c1cc2ccccc2s1 | binding, competition with immobilised ligand | 1 µM | 1.3 |
| c1cncc(-c2cccc(Nc3nccc(NC4CCCCC4)n3)c2)c1 | binding, competition with immobilised ligand | 10 µM | 22 |
| CN(C)c1ncc(F)c(-c2cnn3ncccc23)n1 | binding | 1 µM | 100 |
| CN(C(=O)c1ccccc1)c1cc(N(C)c2ccc3c(c2)CCc2ccc(C(=O)NCCN4CCOCC4)cc2C3=O)ccc1F | cell-free assay, competition with immobilised ligand | 1 µM | 100 |
| C[C@H]1CCN(c2nccc(-c3cnn4ncccc34)n2)C1 | binding | 1 µM | 80 |
| C[C@@H]1CN(c2cc(-c3n[nH]c4ccc(OC5(C)CC5)cc34)ncn2)C[C@H](C)O1 | cell-free assay, competition with immobilised ligand | 0.1 µM | 97 |
| CC1CCCN1c1nccc(-c2cnn3ncccc23)n1 (stereo not shown) | binding | 1 µM | 97 |
| Nc1c(C(=O)NCc2ccc(C(=O)NCCCC3CCCCC3)cc2)cnn1-c1ccccc1 | cell-free assay, competition with immobilised ligand | 0.1 µM | 100 |
| O=C(NCCCN1CCOCC1)c1ccc(Nc2ncc(Cl)c(-c3ccc(Cl)s3)n2)cc1 | binding, competition with immobilised ligand | 1 µM | 14 |
| CN(C)C(=O)Cn1cc(-c2nc([C@@](C)(c3ccc(-c4cnc(N)nc4)cc3)C3CC3)no2)cn1 | cell-free assay, competition with immobilised ligand | 1 µM | 70 |
| O=C(Nc1c[nH]nc1C(=O)NC1CCNCC1)c1cc(F)cc(F)c1 | binding, competition with immobilised ligand | 1 µM | 59 |
